Data from ChEMBL document CHEMBL2157880, “Synthesis, antimycobacterial and antibacterial activity of ciprofloxacin derivatives containing a N-substituted benzyl moiety” (2012).
≈ marks a conversion by molar mass, not a printed value.

Each compound was assayed on Enterococcus faecalis (assay: Antibacterial activity against Enterococcus faecalis 10-7 after 18 to 24 hrs by NCCLS method).
Format: functional
How it was run: (§1)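 Standard NCCLS (M100-S11) MIC testing against Gram-positive and Gram-negative strains. Plates were incubated at 35 °C for 18–24 h. The MIC was read as the lowest concentration giving complete inhibition of visible bacterial growth.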

Row | Compound | MIC [µg/mL]
1 | COc1cc(CN2CCN(c3cc4c(cc3F)c(=O)c(C(=O)O)cn4C3CC3)CC2)c([N+](=O)[O-])cc1OC | 16 (≈ 30.4 µM)

The compounds below were run on Escherichia coli (assay: Antibacterial activity against Escherichia coli 10-2 after 18 to 24 hrs by NCCLS method).
Format: functional
How it was run: as §1

Row | Compound | MIC [µg/mL]
2 | COc1cc(CN2CCN(c3cc4c(cc3F)c(=O)c(C(=O)O)cn4C3CC3)CC2)c([N+](=O)[O-])cc1OC | 8 (≈ 15.2 µM)

Each compound was assayed on Klebsiella pneumoniae (assay: Antibacterial activity against extended spectrum beta-lactamases producing Klebsiella pneumoniae 10-1 after 18 to 24 hrs by NCCLS method).
Format: functional
How it was run: as §1

Row | Compound | MIC [µg/mL]
3 | COc1cc(CN2CCN(c3cc4c(cc3F)c(=O)c(C(=O)O)cn4C3CC3)CC2)c([N+](=O)[O-])cc1OC | > 128

What follows are compounds tested on Pseudomonas aeruginosa (assay: Antibacterial activity against Pseudomonas aeruginosa 10-18 after 18 to 24 hrs by NCCLS method).
Format: functional
How it was run: as §1

Row | Compound | MIC [µg/mL]
4 | COc1cc(CN2CCN(c3cc4c(cc3F)c(=O)c(C(=O)O)cn4C3CC3)CC2)c([N+](=O)[O-])cc1OC | 8 (≈ 15.2 µM)

What follows are compounds tested on Escherichia coli (assay: Antibacterial activity against extended spectrum beta-lactamases producing Escherichia coli 10-2 after 18 to 24 hrs by NCCLS method).
Format: functional
How it was run: as §1

Row | Compound | MIC [µg/mL]
5 | COc1cc(CN2CCN(c3cc4c(cc3F)c(=O)c(C(=O)O)cn4C3CC3)CC2)c([N+](=O)[O-])cc1OC | > 128

What follows are compounds tested on Staphylococcus aureus (assay: Antibacterial activity against methicillin-sensitive Staphylococcus aureus 10-11 after 18 to 24 hrs by NCCLS method).
Format: functional
How it was run: as §1

Row | Compound | MIC [µg/mL]
6 | COc1cc(CN2CCN(c3cc4c(cc3F)c(=O)c(C(=O)O)cn4C3CC3)CC2)c([N+](=O)[O-])cc1OC | 1 (≈ 1.9 µM)

What follows are compounds tested on Pseudomonas aeruginosa (assay: Antibacterial activity against Pseudomonas aeruginosa 10-5 after 18 to 24 hrs by NCCLS method).
Format: functional
How it was run: as §1

Row | Compound | MIC [µg/mL]
7 | COc1cc(CN2CCN(c3cc4c(cc3F)c(=O)c(C(=O)O)cn4C3CC3)CC2)c([N+](=O)[O-])cc1OC | 8 (≈ 15.2 µM)

Each compound was assayed on Mycobacterium tuberculosis (assay: Antimycobacterial activity against Mycobacterium tuberculosis H37Rv ATCC 27294 by microplate alamar blue assay).
Format: functional
How it was run: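 Microplate Alamar Blue fluorescence assay on strain H37Rv ATCC 27294. MIC was the lowest concentration cutting fluorescence by ≥90% against the mean of replicate bacterium-only controls.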

Row | Compound | MIC [µg/mL]
8 | COc1cc(CN2CCN(c3cc4c(cc3F)c(=O)c(C(=O)O)cn4C3CC3)CC2)c([N+](=O)[O-])cc1OC | > 32

The compounds below were run on Staphylococcus epidermidis (assay: Antibacterial activity against methicillin-sensitive Staphylococcus epidermidis 10-11 after 18 to 24 hrs by NCCLS method).
Format: functional
How it was run: as §1

Row | Compound | MIC [µg/mL]
9 | COc1cc(CN2CCN(c3cc4c(cc3F)c(=O)c(C(=O)O)cn4C3CC3)CC2)c([N+](=O)[O-])cc1OC | 2 (≈ 3.8 µM)

What follows are compounds tested on Enterococcus faecalis (assay: Antibacterial activity against Enterococcus faecalis 10-6 after 18 to 24 hrs by NCCLS method).
Format: functional
How it was run: as §1

Row | Compound | MIC [µg/mL]
10 | COc1cc(CN2CCN(c3cc4c(cc3F)c(=O)c(C(=O)O)cn4C3CC3)CC2)c([N+](=O)[O-])cc1OC | 128 (≈ 243 µM)

These compounds were tested on Escherichia coli (assay: Antibacterial activity against extended spectrum beta-lactamases producing Escherichia coli 10-3 after 18 to 24 hrs by NCCLS method).
Format: functional
How it was run: as §1

Row | Compound | MIC [µg/mL]
11 | COc1cc(CN2CCN(c3cc4c(cc3F)c(=O)c(C(=O)O)cn4C3CC3)CC2)c([N+](=O)[O-])cc1OC | > 128

These compounds were tested on Staphylococcus aureus (assay: Antibacterial activity against methicillin-sensitive Staphylococcus aureus 10-14 after 18 to 24 hrs by NCCLS method).
Format: functional
How it was run: as §1

Row | Compound | MIC [µg/mL]
12 | COc1cc(CN2CCN(c3cc4c(cc3F)c(=O)c(C(=O)O)cn4C3CC3)CC2)c([N+](=O)[O-])cc1OC | 1 (≈ 1.9 µM)

Each compound was assayed on Escherichia coli (assay: Antibacterial activity against extended spectrum beta-lactamases producing Escherichia coli 10-4 after 18 to 24 hrs by NCCLS method).
Format: functional
How it was run: as §1

Row | Compound | MIC [µg/mL]
13 | COc1cc(CN2CCN(c3cc4c(cc3F)c(=O)c(C(=O)O)cn4C3CC3)CC2)c([N+](=O)[O-])cc1OC | > 128

The compounds below were run on Staphylococcus epidermidis (assay: Antibacterial activity against methicillin-resistant Staphylococcus epidermidis 10-10 after 18 to 24 hrs by NCCLS method).
Format: functional
How it was run: (§2)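 Incubated at 35 °C for 18–24 h under NCCLS (M100-S11) standards. MIC was read as the lowest concentration giving complete inhibition of visible bacterial growth.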

Row | Compound | MIC [µg/mL]
14 | COc1cc(CN2CCN(c3cc4c(cc3F)c(=O)c(C(=O)O)cn4C3CC3)CC2)c([N+](=O)[O-])cc1OC | 16 (≈ 30.4 µM)

The compounds below were run on Staphylococcus epidermidis (assay: Antibacterial activity against methicillin-resistant Staphylococcus epidermidis 10-13 after 18 to 24 hrs by NCCLS method).
Format: functional
How it was run: as §2

Row | Compound | MIC [µg/mL]
15 | COc1cc(CN2CCN(c3cc4c(cc3F)c(=O)c(C(=O)O)cn4C3CC3)CC2)c([N+](=O)[O-])cc1OC | 16 (≈ 30.4 µM)

Each compound was assayed on Klebsiella pneumoniae (assay: Antibacterial activity against extended spectrum beta-lactamases producing Klebsiella pneumoniae 10-2 after 18 to 24 hrs by NCCLS method).
Format: functional
How it was run: as §1

Row | Compound | MIC [µg/mL]
16 | COc1cc(CN2CCN(c3cc4c(cc3F)c(=O)c(C(=O)O)cn4C3CC3)CC2)c([N+](=O)[O-])cc1OC | > 128

These compounds were tested on Staphylococcus aureus (assay: Antibacterial activity against methicillin-resistant Staphylococcus aureus 10-11 after 18 to 24 hrs by NCCLS method).
Format: functional
How it was run: as §2

Row | Compound | MIC [µg/mL]
17 | COc1cc(CN2CCN(c3cc4c(cc3F)c(=O)c(C(=O)O)cn4C3CC3)CC2)c([N+](=O)[O-])cc1OC | 64 (≈ 122 µM)

The compounds below were run on Klebsiella pneumoniae (assay: Antibacterial activity against Klebsiella pneumoniae 10-3 after 18 to 24 hrs by NCCLS method).
Format: functional
How it was run: as §1

Row | Compound | MIC [µg/mL]
18 | COc1cc(CN2CCN(c3cc4c(cc3F)c(=O)c(C(=O)O)cn4C3CC3)CC2)c([N+](=O)[O-])cc1OC | 8 (≈ 15.2 µM)

The compounds below were run on Pseudomonas aeruginosa (assay: Antibacterial activity against Pseudomonas aeruginosa 10-20 after 18 to 24 hrs by NCCLS method).
Format: functional
How it was run: as §1

Row | Compound | MIC [µg/mL]
19 | COc1cc(CN2CCN(c3cc4c(cc3F)c(=O)c(C(=O)O)cn4C3CC3)CC2)c([N+](=O)[O-])cc1OC | 4 (≈ 7.6 µM)
